Counter-ions that a name gives are not always drawn. Where only a bound is given, the exact number is not on record here.

What is called IC50 is the midpoint of a concentration-inhibition curve. High values mean lower potency, low ones higher potency. Usually ΔTm stands for the shift of the melting midpoint relative to a reference.

The subject of one test is OS-RC-2. As to the kind of experiment: Cytotoxicity against human OS-RC2 cells by MTT assay. Type of test: functional, cell-based. The gist of the method: (§1)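 MTT assay in human tumour lines. IC50 is the compound concentration giving a 50% drop in optical density relative to untreated cells. Values are means of three independent determinations.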
(Tetrazolium dyes change colour on reduction, which living cells bring about.)

The nature of test [1]: Cytotoxicity against human BCG823 cells by MTT assay. Type of test: functional, cell-based. The gist of the method:
as §1

The next test deals with HepG2. As to the kind of experiment: Cytotoxicity against human HepG2 cells by MTT assay. It is filed as functional, cell-based. The gist of the method: as §1
Another test has as its system KB. As to the kind of experiment: Cytotoxicity against human KB cells by MTT assay. Type of test: functional, cell-based. The method in brief: as §1
The next test has as its system A-375. As to the kind of experiment: Cytotoxicity against human A375 cells by MTT assay. Type of test: functional, cell-based. The gist of the method:
as §1

The next test deals with CWR22R. Briefly: Cytotoxicity against human 22Rv1 cells by MTT assay. It is filed as functional, cell-based. The method in brief: as §1
A further test has as its system MCF7. Briefly: Cytotoxicity against human MCF7 cells by MTT assay. It is filed as functional, cell-based. The gist of the method:
as §1

Another test concerns HT-29. Briefly: Cytotoxicity against human HT-29 cells by MTT assay. It is filed as functional, cell-based. The gist of the method: as §1
The next test concerns 786-0. As to the kind of experiment: Cytotoxicity against human 786-0 cells by MTT assay. Type of test: functional, cell-based. The gist of the method: as §1
In a further test the test system is 769-P. Briefly: Cytotoxicity against human 769-P cells by MTT assay. Type of test: functional, cell-based. The gist of the method: as §1
For the next test, the system named is Calf thymus DNA. Briefly: Binding affinity to calf thymus DNA assessed as change in melting temperature at drug/DNA ratio 0.2 at pH 7.4. Type of test: nucleic-acid assay. The settings on record: Bos taurus. The method in brief:
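Thermal denaturation of calf thymus DNA in PE buffer (1 mM Na₂HPO₄, 0.1 mM EDTA, pH 7.4), drug/DNA ratio 0.2; ΔTm taken as Tm of drug–DNA complex minus Tm of DNA alone.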

As for `CCN(CC)CCCCNCc1cc2c3ccccc3n(CCCc3ccccc3)c2cn1`, the IC50 in the test on OS-RC-2 is 27.7 µM; in [1], 8.8 µM; in the test with HepG2, 3.4 µM; with KB it was 6.1 µM; in the test on A-375 it was 5.8 µM; with CWR22R, 7.6 µM. Also, the IC50 is 9.1 µM in the test on MCF7, 6.4 µM in the test on HT-29, 9.2 µM in the test with 786-0 and 10.9 µM in the test on 769-P.

As to `CCN(CC)CCNCc1cc2c3ccccc3n(Cc3ccc(F)cc3)c2cn1`, the IC50 stood at 93.6 µM in the test on OS-RC-2; 10.9 µM in test [1]; 9.1 µM in the test with HepG2; 37.1 µM in the test with KB; 35 µM in the test with A-375; 9 µM in the test on CWR22R. For the same compound, the IC50 in the test with MCF7 turned out to be 43.6 µM; in the test on HT-29 it was 36.2 µM; in the test on 786-0 it was 13.1 µM; with 769-P it was 8.8 µM.

Regarding `CCN(CC)CCCNCc1cc2c3ccccc3n(C)c2cn1`, the IC50 was over 100 µM with OS-RC-2; over 100 µM in [1]; 96.1 µM in the test on HepG2; 59.7 µM in the test with KB; over 100 µM with A-375; over 100 µM in the test with CWR22R. Also, the IC50 in the test on MCF7 is over 100 µM; with HT-29, 35.7 µM; in the test with 786-0 it was 87.6 µM; in the test on 769-P it was over 100 µM. In addition, in the test on Calf thymus DNA, the ΔTm stood at 24.5 °C.

For `CCCCn1c2ccccc2c2cc(CNCCCCN(CC)CC)ncc21`, the IC50 was 71.7 µM with OS-RC-2; 23.4 µM in test [1]; 8 µM in the test with HepG2; 10.2 µM with KB; 15.2 µM in the test on A-375; 13.5 µM in the test on CWR22R. For the same compound, the IC50 in the test with MCF7 was 23.4 µM; in the test on HT-29 it was 27.4 µM; in the test with 786-0 it was 14.1 µM; in the test on 769-P, 8 µM.

With `CCN(CC)CCCNCc1cc2c3ccccc3n(Cc3ccccc3)c2cn1`, the IC50 with OS-RC-2 was found to be 14.5 µM; in test [1], 2.8 µM; in the test on HepG2, 4.4 µM; in the test on KB, 4.9 µM; in the test on A-375 it was 17.5 µM; with CWR22R, 7.3 µM. Moreover, the IC50 in the test on MCF7 came to 32.5 µM; in the test on HT-29, 3.7 µM; with 786-0, 6.4 µM; in the test on 769-P, 1.5 µM. In addition, the shift in melting temperature (ΔTm) with Calf thymus DNA came to 15.6 °C.

Take `CCN(CC)CCNCc1cc2c3ccccc3n(CCCc3ccccc3)c2cn1`: the IC50 in the test on OS-RC-2 was found to be 43.9 µM; in [1], 14.2 µM; in the test with HepG2, 7.2 µM; with KB it was 9.7 µM; with A-375 it was 5.9 µM; in the test on CWR22R, 8.2 µM. Besides, the IC50 worked out at 27.7 µM in the test with MCF7, 4.2 µM in the test with HT-29, 11.2 µM with 786-0 and 7.3 µM with 769-P.

Consider `CCCCn1c2ccccc2c2cc(CNCCCN(CC)CC)ncc21`, for which the IC50 was 35.7 µM in the test with OS-RC-2; 5.9 µM in test [1]; 4.6 µM with HepG2; 6.2 µM in the test on KB; 44.2 µM with A-375; 8.8 µM with CWR22R. Moreover, the 50% inhibitory concentration (IC50) in the test with MCF7 is 64.2 µM; in the test with HT-29 it was 2.6 µM; with 786-0, 19.5 µM; with 769-P, 2.2 µM. In addition, in the test with Calf thymus DNA, the ΔTm was determined as 20.6 °C.

For the compound `CCN(CC)CCCNCc1cc2c3ccccc3n(Cc3cccc(Cl)c3)c2cn1`, the concentration for half-maximal inhibition (IC50) was 8 µM in the test on OS-RC-2; 8.1 µM in test [1]; 11.7 µM in the test on HepG2; 7.8 µM in the test with KB; 14.7 µM with A-375; 8.4 µM with CWR22R. Further, the IC50 in the test with MCF7 was determined as 17.4 µM; in the test on HT-29 it was 9.3 µM; in the test on 786-0, 13 µM; in the test on 769-P, 14.3 µM.

Consider `CCN(CC)CCCCNCc1cc2c3ccccc3n(Cc3ccc(F)cc3)c2cn1`, for which the IC50 in the test with OS-RC-2 came out at 31.7 µM; in [1], 9.4 µM; in the test on HepG2, 2.5 µM; with KB, 6.5 µM; with A-375 it was 6.5 µM; in the test with CWR22R, 9.6 µM. Further, the IC50 was 20.2 µM in the test on MCF7, 10.1 µM with HT-29, 5.8 µM in the test on 786-0 and 2.9 µM in the test with 769-P.

`CCCCn1c2ccccc2c2cc(CNCCN(CC)CC)ncc21`: the IC50 in the test with OS-RC-2 was over 100 µM; in [1], 20.2 µM; with HepG2, 10.1 µM; in the test with KB, 13.7 µM; with A-375, 75.9 µM; with CWR22R, 25.7 µM. Besides, the IC50 with MCF7 was found to be 92.8 µM; in the test with HT-29, 7.8 µM; in the test on 786-0, 37.6 µM; in the test on 769-P it was 7.4 µM.

For `CCN(CC)CCCCNCc1cc2c3ccccc3n(C)c2cn1`, the IC50 was over 100 µM with OS-RC-2; over 100 µM in test [1]; over 100 µM with HepG2; 70.6 µM in the test with KB; over 100 µM in the test on A-375; over 100 µM with CWR22R. Besides, the IC50 is over 100 µM in the test with MCF7, 33.1 µM with HT-29, over 100 µM in the test with 786-0 and over 100 µM in the test with 769-P.

As to `CCN(CC)CCCCNCc1cc2c3ccccc3n(Cc3ccccc3)c2cn1`, the IC50 in the test on OS-RC-2 is 55 µM; in test [1], 29.3 µM; in the test on HepG2 it was 3 µM; in the test with KB it was 8.2 µM; in the test on A-375, 16.2 µM; with CWR22R, 8.9 µM. The IC50 was found to be 13.4 µM in the test with MCF7, 27 µM in the test on HT-29, 6.2 µM with 786-0 and 31 µM in the test on 769-P.

As for `CC(=O)O[C@H]1C(=O)[C@@]2(C)[C@H]([C@H](OC(=O)c3ccccc3)[C@]3(O)C[C@H](OC(=O)[C@H](O)[C@@H](NC(=O)c4ccccc4)c4ccccc4)C(C)=C1C3(C)C)[C@]1(OC(C)=O)CO[C@@H]1C[C@@H]2O` [PACLITAXEL], the half-inhibitory concentration (IC50) in the test on OS-RC-2 is under 0.08 µM; in [1], 1.5 µM; in the test with HepG2 it was under 0.08 µM; in the test on KB, 0.08 µM; in the test with CWR22R it was 0.08 µM; in the test on MCF7, 1.3 µM. Besides, the IC50 was 0.38 µM in the test with HT-29 and under 0.08 µM in the test on 786-0.

Regarding `COc1cccc2c1C(=O)c1c(O)c3c(c(O)c1C2=O)C[C@@](O)(C(=O)CO)C[C@@H]3O[C@H]1C[C@H](N)[C@H](O)[C@H](C)O1` [DOXORUBICIN HYDROCHLORIDE], the half-inhibitory concentration (IC50) in the test on OS-RC-2 is under 1 µM; in test [1], under 1 µM; with HepG2 it was 1 µM; in the test with KB it was 0.6 µM; with A-375, 17.2 µM; with CWR22R, under 1 µM. In addition, the IC50 was 4.2 µM with HT-29, 3.1 µM in the test on 786-0 and 11.5 µM in the test on 769-P.

With `CCN(CC)CCNCc1cc2c3ccccc3n(Cc3cccc(Cl)c3)c2cn1`, the IC50 amounted to 52.3 µM in the test with OS-RC-2; 37.9 µM in test [1]; 17.7 µM in the test with HepG2; 21.6 µM in the test on KB; 22.7 µM in the test on A-375; 58.5 µM in the test on CWR22R. Also, the IC50 in the test on MCF7 turned out to be 42.2 µM; in the test with HT-29, 19.7 µM; in the test on 786-0, 47.6 µM; with 769-P it was 19.3 µM.

Turning to `CCN(CC)CCNCc1cc2c3ccccc3n(C)c2cn1`, the IC50 was over 100 µM in the test on OS-RC-2; 75.7 µM in test [1]; over 100 µM in the test with HepG2; over 100 µM in the test with KB; over 100 µM in the test with A-375; over 100 µM in the test on CWR22R. The IC50 is over 100 µM with MCF7, 41.1 µM in the test with HT-29, over 100 µM in the test on 786-0 and over 100 µM in the test on 769-P.

Turning to `CCN(CC)CCCNCc1cc2c3ccccc3n(Cc3ccc(F)cc3)c2cn1`, the IC50 came out at 13.6 µM with OS-RC-2; 2.6 µM in [1]; 8 µM in the test with HepG2; 33.1 µM with KB; 13.7 µM in the test with A-375; 3.6 µM in the test with CWR22R. The IC50 in the test on MCF7 was found to be 31.8 µM; in the test with HT-29, 10.2 µM; with 786-0, 6.1 µM; in the test on 769-P, 8.5 µM.

For `CCN(CC)CCCCNCc1cc2c3ccccc3n(Cc3cccc(Cl)c3)c2cn1`, the IC50 with OS-RC-2 amounted to 6.7 µM; in test [1] it was 9.8 µM; with HepG2, 10.8 µM; in the test on KB, 4.2 µM; in the test on A-375, 12.6 µM; in the test on CWR22R it was 8.6 µM. The IC50 with MCF7 stood at 19.8 µM; in the test on HT-29 it was 12.2 µM; in the test on 786-0 it was 19.4 µM; with 769-P it was 8.2 µM.

As to `CCN(CC)CCNCc1cc2c3ccccc3n(Cc3ccccc3)c2cn1`, the IC50 in the test with OS-RC-2 was over 100 µM; in test [1] it was 9.7 µM; with HepG2, 13.1 µM; in the test on KB, 8.2 µM; in the test on A-375 it was 39.1 µM; in the test with CWR22R, 15.9 µM. For the same compound, the IC50 was 68.1 µM with MCF7, 5.2 µM in the test on HT-29, 14.4 µM in the test on 786-0 and 2 µM in the test with 769-P.

For the origin of these results see ChEMBL document CHEMBL1177786, “Synthesis of novel beta-carbolines with efficient DNA-binding capacity and potent cytotoxicity” (Bioorg Med Chem Lett, 2010).
